From ChEMBL document CHEMBL2417373, “Substituted tetrahydroisoquinolines as selective antagonists for the orexin 1 receptor” (J Med Chem, 2013) come the findings set out here.

The species entered for one data set is Homo sapiens. As to the kind of experiment: Selectivity ratio of Ke for OX2 receptor (unknown origin) to Ke for OX1 receptor (unknown origin).
Data set [1] addresses T1, Orexin/Hypocretin receptor type 1 (Homo sapiens) (UniProt O43613).
T1 sequence (whole entry): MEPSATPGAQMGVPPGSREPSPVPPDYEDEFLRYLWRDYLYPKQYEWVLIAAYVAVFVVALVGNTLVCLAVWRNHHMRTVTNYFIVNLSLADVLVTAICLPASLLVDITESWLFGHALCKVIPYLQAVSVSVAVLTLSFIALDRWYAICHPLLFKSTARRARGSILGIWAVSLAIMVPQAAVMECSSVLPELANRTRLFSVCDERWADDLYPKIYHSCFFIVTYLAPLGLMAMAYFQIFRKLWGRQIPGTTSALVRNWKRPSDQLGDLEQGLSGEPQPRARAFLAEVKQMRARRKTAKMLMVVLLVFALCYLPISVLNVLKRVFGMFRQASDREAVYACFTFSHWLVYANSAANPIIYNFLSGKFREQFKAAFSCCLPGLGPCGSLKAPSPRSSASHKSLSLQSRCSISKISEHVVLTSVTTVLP
Put plainly: Antagonist activity at OX1 receptor (unknown origin) expressed in RD-HGA16 cells assessed as inhibition orexin A-induced calcium mobilization by fluorescence assay. It is filed as functional, cell-based. A general note: Calcium flux is commonly read through the fluorescence of an indicator in the cells.

Data set [2] concerns the target T1, Orexin/Hypocretin receptor type 1 (Homo sapiens). As to the kind of experiment: Agonist activity at OX1 receptor (unknown origin) expressed in RD-HGA16 cells assessed as calcium mobilization at 10 uM by fluorescence assay. It is filed as functional, cell-based.
The subject of data set [3] is Rattus norvegicus. As to the kind of experiment: Antiaddictive activity in Sprague-Dawley rat assessed as reduction of cocaine-induced conditioned place preference at 20 mg/kg, ip administered 10 mins before cocaine challenge measured for 15 mins. Format: functional, organism-based. Also noted: dose 20 mg/kg. The gist of the method:
(§1)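 Unbiased two-compartment place conditioning in rats. Pretest 30 min with free access, first 15 min scored. Rats excluded if >75% or <25% of time in one side. Eight alternating conditioning days, 30 min confinement, vehicle on odd days and drug on even days. In the combination group, compound was given 10 min before cocaine 10 mg/kg. Injection volume 1 mL/kg. Preference score = drug-side time on test day minus pretest.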

Data set [4] deals with Rattus norvegicus. As to the kind of experiment: Induction of conditioned place preference in Sprague-Dawley rat at 20 mg/kg, ip measured for 15 mins. Format: organism-based. More on the design: dose 20 mg/kg, route intraperitoneal. Particulars: in vivo, 0.25 h. The gist of the method: as §1
Data set [5] addresses T2, Orexin receptor type 2 (Homo sapiens) (UniProt O43614).
T2 sequence (whole entry): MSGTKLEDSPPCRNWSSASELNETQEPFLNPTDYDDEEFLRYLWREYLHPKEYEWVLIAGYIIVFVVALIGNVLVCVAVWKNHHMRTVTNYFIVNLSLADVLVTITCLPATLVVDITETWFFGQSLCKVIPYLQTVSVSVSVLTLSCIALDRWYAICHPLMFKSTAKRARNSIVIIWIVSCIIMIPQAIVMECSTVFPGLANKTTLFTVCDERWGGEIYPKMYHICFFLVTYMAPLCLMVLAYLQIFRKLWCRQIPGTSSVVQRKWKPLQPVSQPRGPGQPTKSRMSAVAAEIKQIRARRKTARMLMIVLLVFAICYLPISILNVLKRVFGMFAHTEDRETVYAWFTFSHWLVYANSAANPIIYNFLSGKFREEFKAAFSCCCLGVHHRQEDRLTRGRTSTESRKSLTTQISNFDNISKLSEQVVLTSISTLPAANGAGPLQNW
Put plainly: Antagonist activity at OX2 receptor (unknown origin) expressed in RD-HGA16 cells assessed as inhibition orexin A-induced calcium mobilization by fluorescence assay. It is filed as functional, cell-based.

The next data set concerns the target T3, Orexin receptor type 2 (Homo sapiens, UniProt O43614).
T3 sequence (O43614 whole entry): T2 sequence (whole entry)
As to the kind of experiment: Antagonist activity at OX2 receptor (unknown origin).

A word on the pIC50: it is the negative decadic logarithm of the IC50, by convention in mol/L.

pIC50: −log10 of the molar value. Calls of active or inactive are those of the source. No cut-off for these calls is given here.

With `COc1ccc(CC2c3cc(OC)c(OC)cc3CCN2CC(=O)NCc2ccc(F)cc2)cc1OC` (stereo not drawn), the Ratio in the data set listed under Homo sapiens is 12.4. In data set [1], the Ke(app) is 279 nM. Besides, the result in data set [2] was inactive.
Taken in the same sequence, the figures for `COc1ccc(CC2c3cc(OCCC(C)C)c(OC)cc3CCN2CC(=O)NCc2ccccc2)cc1OC` (stereo not drawn) were 12, 326 nM and “inactive”.
Regarding `COc1ccc(CC2c3cc(OC)c(OC)cc3CCN2CC(=O)NC2CCCc3ccccc32)cc1OC` (stereo not drawn), the Ratio in the data set listed under Homo sapiens was 15.9. Further, in data set [1], the Ke(app) was 41.1 nM. Further, the outcome in data set [2] was inactive.
Take `COc1ccc(CC2c3cc(OCC(F)(F)F)c(OC)cc3CCN2CC(=O)NCc2cccnc2)cc1OC` (stereo not drawn): the outcome with Rattus norvegicus [3] was Active. In addition, the Activity entry with Rattus norvegicus [4] was “Non-toxic”. Moreover, the Ke(app) in data set [1] was found to be 8.5 nM. The outcome in data set [2] was inactive.
`CCCCOc1cc2c(cc1OC)CCN(CC(=O)NCc1ccccc1)C2Cc1ccc(OC)c(OC)c1` (stereo not drawn): the Ratio in the data set filed under Homo sapiens amounted to 34.6. Besides, the Ke(app) in data set [1] worked out at 54.7 nM. Besides, the result in data set [2] was inactive.
Turning to `COc1ccc(CC2c3cc(OC)c(OC)cc3CCN2CC(=O)N[C@@H](C)c2ccccc2)cc1OC` (single isomer, unassigned; diastereomer 2), the Ratio in the data set filed under Homo sapiens is above 125. Moreover, the Ke(app) in data set [5] is above 10 µM; in data set [1] it was 80 nM. Moreover, the outcome in data set [2] was inactive.
Regarding `COc1ccc(CC2c3cc(OC)c(OC)cc3CCN2CC(=O)NCc2ccc(Cl)cc2)cc1OC` (stereo not drawn), the Ratio in the data set filed under Homo sapiens was found to be 14. Besides, the Ke(app) in data set [1] is 162 nM. Moreover, the outcome in data set [2] was inactive.
Consider `COc1ccc(CC2c3cc(OC)c(OC)cc3CCN2CC(=O)Nc2ccccc2-c2ccccc2)cc1OC` (stereo not drawn), for which the Ratio in the data set listed under Homo sapiens came to 1.9. In data set [1], the Ke(app) turned out to be 944 nM. In data set [2], the result was inactive.
On the same counts, the results for `CCCCCCCNC(=O)CN1CCc2cc(OC)c(OC)cc2C1Cc1ccc(OC)c(OC)c1` (stereo not drawn) are 3.9, 589 nM and “inactive”.
In turn, `CNC(=O)[C@@H](c1ccccc1)N1CCc2cc(OC)c(OC)cc2[C@@H]1CCc1ccc(C(F)(F)F)cc1` [ALMOREXANT] had a pIC50 at Orexin receptor type 2 of 5.09.
Turning to `COc1ccc(CC2c3cc(OS(=O)(=O)c4ccccc4)c(OC)cc3CCN2CC(=O)NCc2ccccc2)cc1OC` (stereo not drawn), in the data set filed under Homo sapiens, the Ratio is 95.1. For the same molecule, in data set [1], the Ke(app) was 30.5 nM. Moreover, the outcome in data set [2] was inactive.
